≈ marks a conversion by molar mass, not a printed value.
Columns and labels:
[1] = target: T1, ATP-dependent translocase ABCB1 (Homo sapiens, UniProt P08183); assay: Reversal of P-glycoprotein mediated multidrug resistance in human KBV cells assessed as potentiation of paclitaxel-induced cytotoxicity by measuring cell survival rate at 10 uM measured after 72 hrs by MTT assay; assay type: cell-based
How it was run: (§1)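 KBV or MCF-7T cells were grown in DMEM with 10% heat-inactivated FCS, penicillin/streptomycin, 37 °C and 5% CO2, with periodic 10 nM paclitaxel to keep resistance; cells were used in exponential phase. Cells were exposed to test articles for 72 h, given MTT for about 2 h, the medium was removed and DMSO added. A570 gave the survival rate.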

[2] = Cytotoxicity against human KBV cells assessed as cell survival at 10 uM measured after 72 hrs by MTT assay; assay type: functional; conditions: read-out: Activity; how it was run: as §1
[3] = Induction of apoptosis in human KBV cells assessed as accumulation of cells in Sub-G1 phase at 10 uM measured by flowcytometry method (reference value: 1.9%); assay type: functional
[4] = target: T1, ATP-dependent translocase ABCB1; assay: Reversal of P-glycoprotein mediated multidrug resistance in human KBV cells assessed as paclitaxel-mediated apoptosis by measuring accumulation of cells in Sub-G1 phase in at 5 uM measured by flowcytometry method (Rvb (paclitaxel)= 2.1%); assay type: cell-based
[5] = target: T1, ATP-dependent translocase ABCB1; assay: Reversal of P-glycoprotein mediated multidrug resistance in human KBV cells assessed as paclitaxel-mediated apoptosis by measuring accumulation of cells in Sub-G1 phase in at 10 uM measured by flowcytometry method (Rvb (paclitaxel)= 2.1%); assay type: cell-based
[6] = Antiproliferative activity against human KBV cells in presence of 100 nM Paclitaxel; assay type: functional, cell-based; how it was run: as §1
[7] = Antitumour activity against human KBV cells xenografted in nude mouse assessed as paclitaxel-mediated tumour growth inhibition at 10 mg/kg; assay type: functional; conditions: read-out: TGI
[8] = Aqueous solubility of compound in deionized water at 37 degC measured by UV-vis spectrophotometry
[9] = Cytotoxicity against human KBV cells assessed as cell survival measured after 72 hrs by MTT assay; assay type: functional, cell-based; how it was run: as §1
[10] = Stability of compound in presence of Porcine liver esterase assessed as residual activity at pH 7.4 measured after 4 hrs; assay type: ADME; conditions: pig, read-out: Stabilty
How it was run: (§2)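 Compound in PBS pH 7.4 with porcine liver esterase, shaken at 37 °C. Aliquots were taken at set times, diluted 10-fold and centrifuged at 14,000 rpm for 5 min. Supernatants were run on C18 HPLC with isocratic 95% methanol/water (0.1% TFA) at 1 mL/min, UV 306 nm. Percent remaining is relative to the 0 h sample.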

[11] = Stability of compound in presence of Porcine liver esterase assessed as residual activity at pH 7.4 measured after 12 hrs; assay type: ADME; conditions: pig, read-out: Stabilty; how it was run: as §2
[12] = Stability of compound in presence of Porcine liver esterase assessed as residual activity at pH 7.4 measured after 24 hrs; assay type: ADME; conditions: pig, read-out: Stabilty; how it was run: as §2
[13] = target: T1, ATP-dependent translocase ABCB1; assay: Inhibition of P-glycoprotein mediated Rhodamine-123 efflux in human KBV cells assessed as Rhodamine-123 accumulation measured after 2 hrs by flowcytometry; assay type: cell-based; conditions: dose 5-10 µM
How it was run: (§3)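 KBV or MCF-7T cells were pretreated with or without compound for 2 h, then loaded with rhodamine 123 for 30 min. Cells were harvested and washed three times in PBS. Flow cytometry of 10,000 cells gave mean fluorescence intensity; mean ± SD, n = 3.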

[14] = target: T1, ATP-dependent translocase ABCB1; assay: Inhibition of P-glycoprotein mediated Rhodamine-123 efflux in human MCF-7T cells assessed as Rhodamine-123 accumulation measured after 2 hrs by flowcytometry; assay type: cell-based; conditions: dose 5-10 µM; how it was run: as §3
[15] = target: T1, ATP-dependent translocase ABCB1; assay: Inhibition of P-glycoprotein mediated Flutax1 efflux in human KBV cells assessed as Flutax1 accumulation at 5 uM […] by flowcytometry; assay type: cell-based
[16] = target: T1, ATP-dependent translocase ABCB1; assay: Inhibition of P-glycoprotein mediated Flutax1 efflux in human KBV cells assessed as Flutax1 accumulation at 10 uM measured after 2 hrs by flowcytometry; assay type: cell-based; conditions: mcf-t, in the assay text read “human MCF-7T cells” for “human KBV cells”
[17] = Cytotoxicity against human MCF-T cells assessed as cell survival measured after 72 hrs by MTT assay; assay type: functional, cell-based; how it was run: as §1

T1 sequence (P08183 whole entry): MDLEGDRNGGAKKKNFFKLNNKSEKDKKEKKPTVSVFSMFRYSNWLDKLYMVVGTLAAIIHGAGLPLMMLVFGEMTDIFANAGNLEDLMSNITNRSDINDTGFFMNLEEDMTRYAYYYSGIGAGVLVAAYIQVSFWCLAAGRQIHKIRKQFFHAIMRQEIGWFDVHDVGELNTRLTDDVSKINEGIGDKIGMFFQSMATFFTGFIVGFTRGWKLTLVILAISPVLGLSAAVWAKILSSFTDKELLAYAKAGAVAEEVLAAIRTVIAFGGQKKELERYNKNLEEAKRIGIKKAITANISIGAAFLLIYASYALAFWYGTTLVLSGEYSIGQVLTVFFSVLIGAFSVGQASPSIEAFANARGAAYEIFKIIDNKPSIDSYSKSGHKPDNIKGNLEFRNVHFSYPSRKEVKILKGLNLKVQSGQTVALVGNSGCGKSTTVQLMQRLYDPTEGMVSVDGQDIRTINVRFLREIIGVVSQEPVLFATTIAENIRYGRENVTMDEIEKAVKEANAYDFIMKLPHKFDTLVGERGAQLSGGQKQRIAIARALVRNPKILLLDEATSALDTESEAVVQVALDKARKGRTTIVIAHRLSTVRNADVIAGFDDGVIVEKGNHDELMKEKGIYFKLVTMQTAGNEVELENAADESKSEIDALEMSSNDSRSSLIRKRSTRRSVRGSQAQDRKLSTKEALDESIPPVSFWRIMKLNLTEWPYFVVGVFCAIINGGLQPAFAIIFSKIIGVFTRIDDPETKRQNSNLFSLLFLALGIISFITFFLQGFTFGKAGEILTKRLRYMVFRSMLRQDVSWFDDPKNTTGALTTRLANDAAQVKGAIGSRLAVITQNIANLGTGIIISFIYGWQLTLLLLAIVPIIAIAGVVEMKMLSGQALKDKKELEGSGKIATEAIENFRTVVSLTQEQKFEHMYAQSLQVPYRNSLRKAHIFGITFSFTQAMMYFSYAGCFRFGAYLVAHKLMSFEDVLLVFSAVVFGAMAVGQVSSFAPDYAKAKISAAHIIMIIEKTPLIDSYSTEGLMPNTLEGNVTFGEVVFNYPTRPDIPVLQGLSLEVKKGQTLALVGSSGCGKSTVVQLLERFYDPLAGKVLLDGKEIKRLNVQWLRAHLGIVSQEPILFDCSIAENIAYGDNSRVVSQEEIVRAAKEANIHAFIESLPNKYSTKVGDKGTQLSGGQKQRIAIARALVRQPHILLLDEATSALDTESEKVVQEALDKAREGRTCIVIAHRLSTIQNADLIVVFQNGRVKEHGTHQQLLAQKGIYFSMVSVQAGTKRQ

| Compound | cell survival rate [1] [%] | viability at 10 µM [2] [%] | further results |
| --- | --- | --- | --- |
| Cc1nc2c(s1)C[C@@]1(C)[C@@H](CC[C@]3(C)[C@@H]1CC=C1[C@@H]4CC(C)(C)CC[C@]4(C(=O)O)CC[C@]13C)[C@]2(C)CO | 61.78 | 96 |  |
| CC1(C)CC[C@]2(C(=O)OCc3ccccc3)CC[C@]3(C)C(=CC[C@@H]4[C@@]5(C)Cc6nccnc6[C@@](C)(CO)[C@@H]5CC[C@]43C)[C@@H]2C1 | 18.17 |  | Activity [3]: 2.3%; Activity [4]: 15.6%; Activity [5]: 25.4%; IC50 [6]: 2.39 nM; inhibition in vivo at 10 mg/kg [7]: 41.9%; solubility ([8]; pH 7.4, read-out: solubility): 0.0012 mg/mL (≈ 2.01 µM) |
| CC1(C)CC[C@]2(C(=O)OCC(=O)OCCOCCOCCOCCOCCOCCOCCOCCOCCOCCOCCOCCOCCO)CC[C@]3(C)C(=CC[C@@H]4[C@@]5(C)Cc6nccnc6[C@@](C)(CO)[C@@H]5CC[C@]43C)[C@@H]2C1 | 39.13 | 73.3 |  |
| CC1(C)CC[C@]2(C(=O)OCc3ccccc3)CC[C@]3(C)C(=CC[C@@H]4[C@@]5(C)Cc6nccnc6[C@@](C)(COC(=O)CCC(=O)OCCOCCOCCOCCOCCOCCOCCOCCOCCOCCOCCOCCOCCO)[C@@H]5CC[C@]43C)[C@@H]2C1.CO | 15.93 | 69.7 | solubility ([8]; pH 7.4, read-out: solubility): 0.789 mg/mL |
| CC1(C)CC[C@]2(C(=O)OCC(=O)OCCOCCOCCO)CC[C@]3(C)C(=CC[C@@H]4[C@@]5(C)Cc6nccnc6[C@@](C)(CO)[C@@H]5CC[C@]43C)[C@@H]2C1 | 28.76 | 80.5 |  |
| CN1CCN(C(=O)[C@]23CCC(C)(C)C[C@H]2C2=CC[C@@H]4[C@@]5(C)Cc6nccnc6[C@@](C)(CO)[C@@H]5CC[C@@]4(C)[C@]2(C)CC3)CC1 | 23.51 | 124 |  |
| CCN1CCN(C(=O)[C@]23CCC(C)(C)C[C@H]2C2=CC[C@@H]4[C@@]5(C)Cc6nccnc6[C@@](C)(CO)[C@@H]5CC[C@@]4(C)[C@]2(C)CC3)CC1 | 16.67 | 120 |  |
| CC(=O)O[C@H]1C(=O)[C@@]2(C)[C@H]([C@H](OC(=O)c3ccccc3)[C@]3(O)C[C@H](OC(=O)[C@H](O)[C@@H](NC(=O)c4ccccc4)c4ccccc4)C(C)=C1C3(C)C)[C@]1(OC(C)=O)CO[C@@H]1C[C@@H]2O [PACLITAXEL] | 103.48 |  | Activity [3]: 2.1%; IC50 [9]: 778 nM |
| CC1(C)CC[C@]2(C(=O)OCc3ccccc3)CC[C@]3(C)C(=CC[C@@H]4[C@@]5(C)Cc6cn[nH]c6[C@@](C)(CO)[C@@H]5CC[C@]43C)[C@@H]2C1 | 21.95 | 83.1 |  |
| CC1(C)CC[C@]2(C(=O)OCc3ccccc3)CC[C@]3(C)C(=CC[C@@H]4[C@@]5(C)Cc6nccnc6[C@@](C)(COC(=O)CCC(=O)OCCOCCOCCOCCOCCOCCOCCOCCOCCO)[C@@H]5CC[C@]43C)[C@@H]2C1 | 15.38 | 70.6 | solubility ([8]; pH 7.4, read-out: solubility): 0.546 mg/mL (≈ 500 µM) |
| CC1(C)CC[C@]2(C(=O)O)CC[C@]3(C)C(=CC[C@@H]4[C@@]5(C)Cc6cn[nH]c6[C@@](C)(CO)[C@@H]5CC[C@]43C)[C@@H]2C1 | 99.31 | 109 |  |
| CC1(C)CC[C@]2(C(=O)N3CCCCC3)CC[C@]3(C)C(=CC[C@@H]4[C@@]5(C)Cc6nccnc6[C@@](C)(CO)[C@@H]5CC[C@]43C)[C@@H]2C1 | 25.27 | 59.4 |  |
| CC1(C)CC[C@]2(C(=O)OCC(=O)OCCOCCOCCOCCO)CC[C@]3(C)C(=CC[C@@H]4[C@@]5(C)Cc6nccnc6[C@@](C)(CO)[C@@H]5CC[C@]43C)[C@@H]2C1 | 25.88 | 75.4 |  |
| CC1(C)CC[C@]2(C(=O)OCC(=O)OCCOCCOCCOCCOCCOCCOCCOCCOCCO)CC[C@]3(C)C(=CC[C@@H]4[C@@]5(C)Cc6nccnc6[C@@](C)(CO)[C@@H]5CC[C@]43C)[C@@H]2C1 | 25.16 | 76 |  |
| CC1(C)CC[C@]2(C(=O)OCc3ccccc3)CC[C@]3(C)C(=CC[C@@H]4[C@@]5(C)Cc6nccnc6[C@@](C)(COC(=O)CCC(=O)OCCOCCOCCO)[C@@H]5CC[C@]43C)[C@@H]2C1 | 43.54 | 82.5 | solubility ([8]; pH 7.4): Soluble |
| CC1(C)CC[C@]2(C(=O)OCc3ccccc3)CC[C@]3(C)C(=CC[C@@H]4[C@@]5(C)Cc6nccnc6[C@@](C)(COC(=O)CCC(=O)OCCOCCOCCOCCO)[C@@H]5CC[C@]43C)[C@@H]2C1 | 11.97 | 90.3 | Activity [3]: 2.4%; remaining at 4 h [10]: 98.3%; remaining at 12 h [11]: 81.8%; remaining at 24 h [12]: 78.9%; Activity [13]: Dose-Dependent Effect; Activity [14]: Dose-Dependent Effect; Activity [15]: Active; Activity [16]: Active; Activity [4]: 20.7%; Activity [5]: 48.9%; solubility ([8]; pH 7.4, read-out: solubility): 0.0216 mg/mL (≈ 24.7 µM) |
| CN(C)CCCOC(=O)[C@]12CCC(C)(C)C[C@H]1C1=CC[C@@H]3[C@@]4(C)Cc5nccnc5[C@@](C)(CO)[C@@H]4CC[C@@]3(C)[C@]1(C)CC2 | 12.65 | 67.5 |  |
| CC1(C)CC[C@]2(C(=O)OCc3ccccc3)CC[C@]3(C)C(=CC[C@@H]4[C@@]5(C)Cc6nccnc6[C@@](C)(COC(=O)CCC(=O)OCCOCCO)[C@@H]5CC[C@]43C)[C@@H]2C1 | 79.47 | 72.7 | solubility ([8]; pH 7.4): Soluble |
| CC1(C)CC[C@]2(C(=O)O)CC[C@]3(C)C(=CC[C@@H]4[C@@]5(C)CC[C@H](O)[C@@](C)(CO)[C@@H]5CC[C@]43C)[C@@H]2C1 [HEDERAGENIN] | 107.17 |  |  |
| CC1(C)CC[C@]2(C(=O)OCc3ccccc3)CC[C@]3(C)C(C(=O)C[C@@H]4[C@@]5(C)Cc6nccnc6[C@@](C)(CO)[C@@H]5CC[C@]43C)[C@@H]2C1 (some centres undefined) | 20.77 | 129 |  |
| Cc1nc2c(s1)C[C@@]1(C)[C@@H](CC[C@]3(C)[C@@H]1CC=C1[C@@H]4CC(C)(C)CC[C@]4(C(=O)OCc4ccccc4)CC[C@]13C)[C@]2(C)CO | 27.85 | 98.6 |  |
| CC1(C)CC[C@]2(C(=O)N3CCOCC3)CC[C@]3(C)C(=CC[C@@H]4[C@@]5(C)Cc6nccnc6[C@@](C)(CO)[C@@H]5CC[C@]43C)[C@@H]2C1 | 16.37 | 110 |  |
| CC[C@]1(O)C[C@H]2CN(CCc3c([nH]c4ccccc34)[C@@](C(=O)OC)(c3cc4c(cc3OC)N(C=O)[C@H]3[C@@](O)(C(=O)OC)[C@H](OC(C)=O)[C@]5(CC)C=CCN6CC[C@]43[C@@H]65)C2)C1 [VINCRISTINE] |  |  | IC50 [17]: 9.45 nM |
| COc1ccc(CCN(C)CCCC(C#N)(c2ccc(OC)c(OC)c2)C(C)C)cc1OC (centres undefined) |  |  | Activity [3]: 2.4%; Activity [4]: 40.6% |
| CC1(C)CC[C@]2(C(=O)OCC(=O)OCCOCCO)CC[C@]3(C)C(=CC[C@@H]4[C@@]5(C)Cc6nccnc6[C@@](C)(CO)[C@@H]5CC[C@]43C)[C@@H]2C1 | 26.15 | 81.7 |  |

From ChEMBL document CHEMBL4819015, “Design, synthesis, and biological evaluation of hederagenin derivatives with improved aqueous solubility and tumor resistance reversal activity” (Eur J Med Chem, 2021)
